Published values gathered from unrelated publications.
Each line is one published result; the experiments were not run side by side.
Effect on: cell growth or viability

Compound	cell line	method	concentration	time	quantity	result
COc1ccc2c(c1OC)C(=O)O[C@@H]2[C@H]1c2c(cc3c(c2OC)OCO3)CCN1C	FaDu	–	–	72 h	IC50	15200 nM
COc1cc(Nc2nccc(-c3cnn4nc(OC)ccc34)n2)cc(C(F)(F)F)c1	SAOS-2	ATP luminescence	–	–	IC50	320 nM
CN1CCN(C(=O)[C@H](CCCN[C@@H]2C[C@H]2c2ccc(F)cc2)NC(=O)c2ccc(-n3ccnn3)cc2)CC1	TF-1a	resazurin	–	96 h	EC50	31.1 nM
CC(=O)Nc1cccc(-n2c(=O)n(C3CC3)c(=O)c3c(Nc4ccc(I)cc4F)n(C)c(=O)c(C)c32)c1	SW-620	resazurin	6.25 nM	72 h	viability	38.8%
CC/C(=C(\c1ccccc1)c1ccc(OCCN(C)C)cc1)c1ccccc1	CAPAN-1	ATP luminescence	–	72 h	EC90	28400 nM
CC(C)C[C@H](NC(=O)[C@H](Cc1ccccc1)NC(=O)c1cnccn1)B(O)O	J82	ATP luminescence	–	–	IC50	10 nM
N[C@H]1CC[C@H](N[C@@H]2C[C@H]2c2ccccc2)CC1	TF-1a	resazurin	–	96 h	EC50	0.09 nM
C[C@H](Nc1ccc2c(c1)OCCn1cc(N3C(=O)OC[C@H]3C(F)F)nc1-2)C(N)=O	HCC1954	–	–	5 days	EC50	108 nM
C/C(=N\NC(=O)c1cccc(S(=O)(=O)N2CCN(C)CC2)c1)c1cc(Cl)ccc1O	TF-1a	resazurin	–	96 h	EC50	1260 nM
CC1(C)C(=O)NC2=C1C(=O)C(=O)c1ccccc12	FaDu	–	–	72 h	IC50	4200 nM
